Experimental data published in the M2OR odorant receptor database.

Columns and labels:
Conditions in all cases: stereoisomer not certain
UniProt Q8VFP5 = biological target: T1, UniProt Q8VFP5
T1 sequence (whole entry): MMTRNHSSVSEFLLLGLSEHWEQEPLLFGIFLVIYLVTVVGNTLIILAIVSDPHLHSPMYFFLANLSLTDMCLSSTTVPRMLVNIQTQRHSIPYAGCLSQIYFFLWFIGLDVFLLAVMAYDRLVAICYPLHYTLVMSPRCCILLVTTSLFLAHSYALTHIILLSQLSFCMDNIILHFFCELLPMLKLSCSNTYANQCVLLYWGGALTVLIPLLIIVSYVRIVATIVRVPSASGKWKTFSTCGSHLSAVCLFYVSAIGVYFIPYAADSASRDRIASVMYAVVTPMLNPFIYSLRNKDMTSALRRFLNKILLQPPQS
In short: (§1)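 Assay methods differ from source to source, frequently being transient luciferase assays in mammalian cell lines. For each receptor–molecule pair, the label responsive (active) applies when the original authors judged the measured signal statistically different from baseline, and non-responsive (inactive) applies otherwise.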

UniProt Q8VG01 = biological target: T2, UniProt Q8VG01
T2 sequence (whole entry): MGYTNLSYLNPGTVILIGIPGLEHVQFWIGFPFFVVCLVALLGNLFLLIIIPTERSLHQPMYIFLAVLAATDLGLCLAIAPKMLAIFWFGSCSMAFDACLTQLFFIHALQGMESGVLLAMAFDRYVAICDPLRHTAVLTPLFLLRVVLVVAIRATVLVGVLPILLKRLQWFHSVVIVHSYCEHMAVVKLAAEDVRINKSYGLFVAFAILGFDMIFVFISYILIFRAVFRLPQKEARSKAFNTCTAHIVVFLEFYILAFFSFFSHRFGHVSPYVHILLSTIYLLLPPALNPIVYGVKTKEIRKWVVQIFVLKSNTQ
In short: as §1

UniProt Q8VG26 = biological target: UniProt Q8VG26
Sequence of UniProt Q8VG26 (Q8VG26 as listed by the source): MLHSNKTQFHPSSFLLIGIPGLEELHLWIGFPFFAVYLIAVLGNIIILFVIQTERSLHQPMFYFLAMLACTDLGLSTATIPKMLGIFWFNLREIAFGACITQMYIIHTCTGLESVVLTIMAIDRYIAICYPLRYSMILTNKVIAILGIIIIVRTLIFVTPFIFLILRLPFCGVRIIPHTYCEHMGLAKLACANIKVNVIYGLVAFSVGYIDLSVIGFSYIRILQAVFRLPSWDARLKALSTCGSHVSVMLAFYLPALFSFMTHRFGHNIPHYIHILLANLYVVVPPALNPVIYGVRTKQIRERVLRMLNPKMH
In short: as §1

UniProt Q8VG27 = biological target: T3, UniProt Q8VG27
T3 sequence (whole entry): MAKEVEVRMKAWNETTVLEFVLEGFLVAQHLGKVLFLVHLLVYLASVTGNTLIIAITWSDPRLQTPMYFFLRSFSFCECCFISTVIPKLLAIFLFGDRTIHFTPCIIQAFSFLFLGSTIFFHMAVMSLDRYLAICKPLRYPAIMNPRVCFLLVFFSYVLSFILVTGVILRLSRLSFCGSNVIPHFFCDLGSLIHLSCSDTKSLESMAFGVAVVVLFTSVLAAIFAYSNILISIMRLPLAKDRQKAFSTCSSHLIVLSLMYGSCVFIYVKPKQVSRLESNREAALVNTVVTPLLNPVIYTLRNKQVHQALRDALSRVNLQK
In short: as §1

UniProt Q8VG28 = biological target: UniProt Q8VG28
Sequence of UniProt Q8VG28 (Q8VG28 as listed by the source): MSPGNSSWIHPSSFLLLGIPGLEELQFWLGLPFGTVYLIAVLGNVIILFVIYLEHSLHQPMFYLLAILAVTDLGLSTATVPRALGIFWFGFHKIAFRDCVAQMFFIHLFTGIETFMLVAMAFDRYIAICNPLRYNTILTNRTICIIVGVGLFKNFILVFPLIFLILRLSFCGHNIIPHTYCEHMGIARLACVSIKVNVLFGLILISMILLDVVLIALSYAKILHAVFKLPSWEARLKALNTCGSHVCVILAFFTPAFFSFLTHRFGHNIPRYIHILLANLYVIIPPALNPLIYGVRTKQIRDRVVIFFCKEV
In short: as §1

UniProt Q8VG53 = biological target: T4, UniProt Q8VG53
T4 sequence (whole entry): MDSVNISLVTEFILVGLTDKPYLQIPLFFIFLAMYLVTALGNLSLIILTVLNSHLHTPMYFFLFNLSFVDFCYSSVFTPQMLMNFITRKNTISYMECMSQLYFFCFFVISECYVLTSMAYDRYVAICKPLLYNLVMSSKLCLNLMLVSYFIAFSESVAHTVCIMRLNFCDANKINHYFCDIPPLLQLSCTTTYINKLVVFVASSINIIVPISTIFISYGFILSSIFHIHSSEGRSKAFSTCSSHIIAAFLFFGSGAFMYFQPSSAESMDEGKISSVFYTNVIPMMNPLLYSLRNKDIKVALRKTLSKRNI
In short: as §1

UniProt Q8VG64 = biological target: T5, UniProt Q8VG64
T5 sequence (whole entry): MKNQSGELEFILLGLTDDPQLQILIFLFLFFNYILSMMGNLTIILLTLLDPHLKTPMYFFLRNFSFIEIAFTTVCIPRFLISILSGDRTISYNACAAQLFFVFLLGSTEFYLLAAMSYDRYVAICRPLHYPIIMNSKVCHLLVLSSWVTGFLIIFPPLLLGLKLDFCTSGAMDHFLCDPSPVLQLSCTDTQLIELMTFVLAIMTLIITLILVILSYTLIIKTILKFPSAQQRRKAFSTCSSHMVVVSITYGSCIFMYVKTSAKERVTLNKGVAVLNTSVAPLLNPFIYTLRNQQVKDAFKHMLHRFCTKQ
In short: as §1

UniProt Q8VGB9 = biological target: T6, UniProt Q8VGB9
T6 sequence (whole entry): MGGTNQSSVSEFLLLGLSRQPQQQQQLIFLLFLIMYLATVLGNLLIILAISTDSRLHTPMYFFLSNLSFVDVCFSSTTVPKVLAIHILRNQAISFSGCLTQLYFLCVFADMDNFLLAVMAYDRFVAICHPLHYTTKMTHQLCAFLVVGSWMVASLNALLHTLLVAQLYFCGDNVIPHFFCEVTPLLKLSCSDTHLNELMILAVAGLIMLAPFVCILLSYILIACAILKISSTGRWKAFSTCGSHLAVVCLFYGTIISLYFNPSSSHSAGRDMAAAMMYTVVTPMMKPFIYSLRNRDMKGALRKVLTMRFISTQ
In short: as §1

Compound	odorant receptor agonist call (UniProt Q8VFP5)	odorant receptor agonist call (UniProt Q8VG01)	odorant receptor agonist call (UniProt Q8VG26)	odorant receptor agonist call (UniProt Q8VG27)	odorant receptor agonist call (UniProt Q8VG28)	odorant receptor agonist call (UniProt Q8VG53)	odorant receptor agonist call (UniProt Q8VG64)	odorant receptor agonist call (UniProt Q8VGB9)
CCCCC=O	inactive	inactive	inactive	inactive	inactive	inactive	inactive	inactive
COc1nccnc1C(C)C	inactive	inactive		inactive		inactive	inactive	inactive
CCN(CC)CC	inactive	inactive		inactive		inactive	inactive	inactive
O=C(OCc1ccccc1)c1ccccc1O	inactive	inactive		inactive		inactive	inactive	inactive
OCCCCCCCCCO	inactive	inactive		inactive		inactive	active	inactive
O=C(O)CCCCCBr	inactive	active		inactive	inactive	inactive	inactive	inactive
CC(C)CS	inactive	inactive		inactive		inactive	inactive	inactive
CC1(C)CC(=O)CC(=O)C1	inactive	inactive		inactive		inactive	inactive	inactive
CCCCCC=CCCC=O	inactive	inactive		inactive		inactive	inactive	inactive
CC(CC=O)CCCC(C)(C)O (stereo not given)	inactive	inactive		inactive		inactive	inactive	inactive
O=C(O)C1CCC1	inactive	inactive		inactive		inactive	inactive	inactive
CCC=CCCCCC=O	inactive	active		inactive		inactive	inactive	inactive
CC(=O)OC1(C)CCC23CC1C(C)(C)C2CCC3C (stereo not given)	inactive	inactive		inactive		inactive	inactive	inactive
C=C(C)C1CC=C(C)CC1 (stereo not given)	inactive	inactive		inactive		inactive	inactive	inactive
C=C1C2CCC(C2)C1(C)C (stereo not given)	inactive	inactive		inactive		inactive	inactive	inactive
O=C(O)CCCCCCCCC(=O)O	inactive	inactive		inactive		inactive	inactive	inactive
c1ccc2ncccc2c1	inactive	inactive		inactive		inactive	inactive	inactive
